This excerpt belongs to a sample that is enriched for hits.
T cruzi growth-1: T. cruzi intracellular proliferation inhibitors, primary screen, cell-based, beta-gal Tulahuen parasites, NIH3T3 host, luminescence; T. cruzi beta-gal in NIH3T3, GalScreen luminescence, 90 h; inhibition, % at 8.34 µM; 5.9% of 77,000 active; AID 624255, 2012;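 active means mean inhibition above about 93%, with at least 55% of replicates each passing it, limit read from the data, passing the limit was not always enough; inconclusive means only one of those two conditions holds; inactive means neither condition holds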
IDH1 mut inh: inhibitors of IDH1 R132H reductase, primary screen, biochemical, plate reader, single point; Isocitrate dehydrogenase [NADP] cytoplasmic (Homo sapiens), O75874; diaphorase/resazurin fluorescence, 60 min; inhibition, % at 10 µM; 0.18% of 70,000 active; in the data active means inhibition above about 34%; inconclusive means no clear call, values can overlap the other calls; inactive means below about 11%
KDM4C inh: inhibitors of GASC-1 (KDM4C) histone demethylase, primary screen, biochemical, single concentration HTS; GST-KDM4C 2-372, H3K9me3 peptide, LANCE TR-FRET; inhibition, % at 12.5 µM; 0.15% of 96,000 active;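 active means mean replicate inhibition above about 25%, with at least 55% of replicates also reaching it, limit read from the data, passing the limit was not always enough; inconclusive means only one of those two conditions met; inactive means neither condition met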
Target sequence (Q9H3R0 2-372 limits assumed): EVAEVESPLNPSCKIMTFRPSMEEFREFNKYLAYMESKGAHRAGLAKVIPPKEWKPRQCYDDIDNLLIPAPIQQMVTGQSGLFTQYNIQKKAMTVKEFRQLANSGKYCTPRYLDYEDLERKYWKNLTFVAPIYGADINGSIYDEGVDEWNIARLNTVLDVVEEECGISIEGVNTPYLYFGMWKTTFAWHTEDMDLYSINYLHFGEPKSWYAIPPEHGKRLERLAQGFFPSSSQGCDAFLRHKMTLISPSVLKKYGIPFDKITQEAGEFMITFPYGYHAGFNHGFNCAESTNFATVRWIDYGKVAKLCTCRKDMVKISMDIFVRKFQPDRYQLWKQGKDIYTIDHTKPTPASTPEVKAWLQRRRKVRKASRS
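System – N-terminal GST-fused human GASC-1 (KDM4C) fragment, residues 2-372 · Input – enzyme final amount 10 nM · Technique – LANCE TR-FRET, Eu antibody, ULight-streptavidin, EDTA, ex 340 nm, em 618/671 nm · Medium – HEPES buffer, pH 7.5, plus ascorbate · Incubation – enzyme reaction 30 min, then detection 60 min, both room temperature · Reagent – H3K9me3 peptide with Fe(II)/2OG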
T cruzi growth-2: T. cruzi intracellular proliferation inhibitors, confirmation, cell-based, NIH3T3 host, beta-gal parasite, luminescence, cherry-pick. T. cruzi beta-gal in NIH3T3, GalScreen luminescence, 90 h. shares compounds with T cruzi growth-1. 72% of 5,600 active. inhibition, % at 8.35 µM;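 active means mean replicate inhibition above about 95% and at least 55% of replicates individually reaching it, limit read from the data; inconclusive means only one of the two criteria is met; inactive means neither criterion is met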
T cruzi growth-3: inhibitors of intracellular T. cruzi replication, confirmation, NIH3T3 host cells, beta-gal parasites, cherry-pick, set 2; shares compounds with T cruzi growth-1; T. cruzi beta-gal in NIH3T3, GalScreen luminescence, 90 h; inhibition, % at 2.09 µM; 21% of 5,600 active; AID 651740, 2012;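 active means mean inhibition above about 95%, with at least 55% of replicates also reaching it, limit read from the data; inconclusive means meets just one of the two conditions; inactive means meets neither condition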
3T3 cytotox: cytotoxicity in mouse NIH/3T3 fibroblasts, confirmation, cytotoxicity control for T. cruzi proliferation inhibitor project, cell-based, cherry-pick, single point; shares compounds with T cruzi growth-1; NIH/3T3 viability, CellTiter-Glo ATP luminescence, 90 h; cytotoxicity (signal decrease), % at 8.35 µM; 14% of 5,600 active; AID 651742, 2012;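 active means mean signal decrease across replicates above about 35% based on untreated-well scatter, with enough replicates individually passing, limit read from the data; inconclusive means no rule stated though some were filed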
NIH3T3 tox 2: NIH/3T3 fibroblast cytotoxicity, confirmation, cytotoxicity control, cell-based, cherry-pick, single point, set 2. shares compounds with T cruzi growth-1. NIH/3T3 viability, CellTiter-Glo ATP luminescence, 90 h. inhibition, % at 24.9 µM. 56% of 5,600 active. AID 651744, 2012;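 active means mean loss of cell viability signal at or above a set limit, and enough replicates individually reaching it; inconclusive means meets only the mean limit or only the replicate share; inactive means meets neither condition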
Each line names hits and unclear results; the compound was inactive in the other large screens (follow-up assays come after a bar, where shown).

CO[C@@H](CN(C)S(=O)(=O)c1cccc(Cl)c1)[C@@H](C)CN([C@@H](C)CO)S(=O)(=O)c1ccc(Cl)cc1	T cruzi growth-1 104.4 | T cruzi growth-2 98.5 | T cruzi growth-3 inactive | 3T3 cytotox inconclusive | NIH3T3 tox 2 66.8
C[C@@H]1CCCCO[C@H](CN(C)C(=O)Cc2ccccc2)[C@H](C)CN([C@H](C)CO)C(=O)c2cc(NC(=O)Nc3ccccc3)ccc2O1	T cruzi growth-1 103 | T cruzi growth-2 98 | T cruzi growth-3 inactive | 3T3 cytotox inactive | NIH3T3 tox 2 inactive
CCC(=O)N1C[C@@H](C)[C@H](OC)CN(C)C(=O)c2ccc(NC(=O)COC)cc2OC[C@H]1C	none
N#C[C@@H]1[C@H](c2ccc(C#CC3CCCCC3)cc2)[C@@H](CO)N1C(=O)Nc1ccc(F)cc1	none (no result: T cruzi growth-1, IDH1 mut inh)
CC1C(=O)c2cc3c(cc2CCN(C)Cc2c1ccc1c2OCO1)OCO3 (configuration not stated)	none (no result: T cruzi growth-1, KDM4C inh)
CC(=O)Nc1ccccc1NC(=O)COc1ccc2ccccc2c1Br	none (no result: T cruzi growth-1, KDM4C inh)
CNC[C@H]1Oc2ccc(NC(=O)Nc3ccccc3)cc2C(=O)N([C@H](C)CO)C[C@H]1C	none
CN1OC(COC(=O)c2cc(Cl)cc(Cl)c2)CC12C1CC3CC(C1)CC2C3 (configuration not stated)	none (no result: T cruzi growth-1, KDM4C inh)
Cc1noc(C)c1NC(=O)Nc1ccc2c(c1)C(=O)N([C@@H](C)CO)C[C@@H](C)[C@H](CN(C)CC1CC1)OCCCC[C@@H](C)O2	none (no result: IDH1 mut inh)
C[C@@H]1CN([C@H](C)CO)C(=O)c2cc(NC(=O)c3ccncc3)ccc2O[C@@H]1CN(C)S(=O)(=O)c1ccccc1	none
C[C@@H]1CCCCO[C@@H](CN(C)S(=O)(=O)c2ccccc2)[C@H](C)CN([C@@H](C)CO)C(=O)c2cc(NS(=O)(=O)c3ccccc3)ccc2O1	none
O=C(C[C@@H]1CC[C@H]2[C@@H](COC[C@@H](O)CN2S(=O)(=O)c2ccccc2)O1)Nc1ccccc1	none (no result: IDH1 mut inh)
C[C@H](CO)N1C[C@H](C)[C@@H](CN(C)Cc2ccc(Oc3ccccc3)cc2)Oc2c(NC(=O)NC3CCCCC3)cccc2C1=O	T cruzi growth-1 inconclusive (no result: IDH1 mut inh) | T cruzi growth-2 108 | T cruzi growth-3 inactive | 3T3 cytotox inactive | NIH3T3 tox 2 106
CC(C)C#Cc1ccc([C@@H]2[C@@H](C#N)N(C(=O)C3CCC3)[C@H]2CO)cc1	T cruzi growth-1 inconclusive (no result: IDH1 mut inh) | T cruzi growth-2 101 | T cruzi growth-3 inactive | 3T3 cytotox inactive | NIH3T3 tox 2 33
Cc1ccccc1-c1ccc([C@H]2[C@H]3CN(C(=O)NC4CCCC4)CCCCN3[C@H]2CO)cc1	T cruzi growth-1 112 (no result: IDH1 mut inh) | T cruzi growth-2 105 | T cruzi growth-3 inactive | 3T3 cytotox inactive | NIH3T3 tox 2 55
CN(C)CC#Cc1ccc([C@H]2[C@H]3CN(C(=O)C4CCC4)CCCCN3[C@H]2CO)cc1	none (no result: IDH1 mut inh)
CC(C)NC(=O)Nc1ccc2c(c1)CC(=O)N([C@H](C)CO)C[C@@H](C)[C@@H](CN(C)S(=O)(=O)c1cccs1)O2	none (no result: IDH1 mut inh)
C[C@@H]1CCCCO[C@H](CN(C)C(=O)Nc2cccc3ccccc23)[C@H](C)CN([C@@H](C)CO)C(=O)c2cc(NS(=O)(=O)c3ccc(Cl)cc3)ccc2O1	T cruzi growth-1 99 (no result: IDH1 mut inh) | T cruzi growth-2 104 | T cruzi growth-3 102 | 3T3 cytotox inactive | NIH3T3 tox 2 inactive
CC(C)[C@@H](C)NC(=O)N(C)C[C@@H]1OCc2ccccc2-c2c(n(C)c3ccccc23)C(=O)N([C@@H](C)CO)C[C@H]1C	none (no result: IDH1 mut inh)
CNC[C@@H]1OCCCC[C@H](C)Oc2ccc(NC(=O)Cc3ccccc3)cc2C(=O)N([C@@H](C)CO)C[C@@H]1C	T cruzi growth-1 99 | T cruzi growth-2 inactive | T cruzi growth-3 inactive | 3T3 cytotox inactive | NIH3T3 tox 2 inactive
C[C@H](CO)N1C[C@H](C)[C@H](CN(C)Cc2ccccc2)Oc2cc(C3=CCCC3)ccc2S1(=O)=O	T cruzi growth-1 108 | T cruzi growth-2 108 | T cruzi growth-3 inactive | 3T3 cytotox inactive | NIH3T3 tox 2 105
C[C@H](CO)N1C[C@H](C)[C@@H](CN(C)C(=O)NC2CCCC2)Oc2cc(C#Cc3ccc(F)cc3)ccc2S1(=O)=O	none
COc1ccc(C#Cc2ccc([C@H]3[C@H](CO)N4CCCCN(C(=O)c5ccncc5)C[C@@H]34)cc2)cc1	T cruzi growth-1 116 (no result: IDH1 mut inh) | T cruzi growth-2 114 | T cruzi growth-3 inactive | 3T3 cytotox inactive | NIH3T3 tox 2 97
C[C@H](CO)N1C[C@H](C)[C@H](CN(C)C(=O)Nc2ccc3c(c2)OCO3)Oc2ccc(NC(=O)C3CCCCC3)cc2C1=O	none (no result: IDH1 mut inh)
C[C@H](CO)N1C[C@H](C)[C@H](CN(C)Cc2ccncc2)Oc2ncc(-c3cc4ccccc4o3)cc2C1=O	none
Cc1noc(C)c1NC(=O)Nc1ccc2c(c1)C(=O)N([C@H](C)CO)C[C@H](C)[C@@H](CN(C)CC1CCCCC1)OCCCC[C@H](C)O2	none (no result: IDH1 mut inh)
CCCC#Cc1ccc([C@H]2[C@@H](C#N)N(C(=O)C3CCCC3)[C@H]2CO)cc1	T cruzi growth-1 98 (no result: IDH1 mut inh) | T cruzi growth-2 inactive | T cruzi growth-3 106 | 3T3 cytotox inactive | NIH3T3 tox 2 43
C[C@@H]1CN([C@H](C)CO)S(=O)(=O)c2ccc(C#CC3CC3)cc2O[C@@H]1CN(C)Cc1ccccc1	none
N#C[C@H]1[C@H](c2ccccc2-c2ccc(F)cc2)[C@@H](CO)N1C(=O)NC1CCCC1	none (no result: T cruzi growth-1, IDH1 mut inh)
Cc1noc(C)c1S(=O)(=O)Nc1ccc2c(c1)C(=O)N([C@H](C)CO)C[C@@H](C)[C@H](CN(C)CC1CC1)O2	none (no result: IDH1 mut inh)
CC(C)NC(=O)Nc1ccc2c(c1)C(=O)N([C@@H](C)CO)C[C@@H](C)[C@H](CN(C)C(=O)Nc1ccc(C(F)(F)F)cc1)OCCCC[C@@H](C)O2	T cruzi growth-1 102 (no result: IDH1 mut inh) | T cruzi growth-2 102 | T cruzi growth-3 inactive | 3T3 cytotox inactive | NIH3T3 tox 2 inactive
CCCN1C[C@@H](C)[C@@H](OC)CN(C)C(=O)c2ccc(NC(=O)c3ccccc3F)cc2OC[C@H]1C	none
